Results: ChEMBL document CHEMBL4627259, “Discovery of LY3325656: A GPR142 agonist suitable for clinical testing in human” (Bioorg Med Chem Lett, 2020)

Experiments:
[1] = Drug metabolism in dog microsomes assessed as drug turnover at 20 uM measured after 30 mins by LCMS analysis; format: ADME, Canis lupus familiaris, Microsome; conditions: read-out: Drug metabolism
In short: (§1)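 High-throughput microsomal stability: compound at 20 uM incubated with mouse, rat, dog or human liver microsomes at 37 °C; percent parent remaining measured after 30 min and reported as % turnover.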

[2] = Drug metabolism in rat microsomes assessed as drug turnover at 20 uM measured after 30 mins by LCMS analysis; format: ADME, Microsome; conditions: read-out: Drug metabolism; in short: as §1
[3] = Drug metabolism in mouse microsomes assessed as drug turnover at 20 uM measured after 30 mins by LCMS analysis; format: ADME, Microsome; conditions: read-out: Drug metabolism; in short: as §1
[4] = target: T1, Probable G-protein coupled receptor 142 (Homo sapiens, UniProt Q7Z601); assay: Agonist activity at human GPR142 receptor expressed in HEK293 cells assessed as accumulation of inositol phosphate incubated for 1 hr followed by IP1-d2 addition by HTRF assay; format: functional, cell-based
T1 sequence (Q7Z601 whole entry): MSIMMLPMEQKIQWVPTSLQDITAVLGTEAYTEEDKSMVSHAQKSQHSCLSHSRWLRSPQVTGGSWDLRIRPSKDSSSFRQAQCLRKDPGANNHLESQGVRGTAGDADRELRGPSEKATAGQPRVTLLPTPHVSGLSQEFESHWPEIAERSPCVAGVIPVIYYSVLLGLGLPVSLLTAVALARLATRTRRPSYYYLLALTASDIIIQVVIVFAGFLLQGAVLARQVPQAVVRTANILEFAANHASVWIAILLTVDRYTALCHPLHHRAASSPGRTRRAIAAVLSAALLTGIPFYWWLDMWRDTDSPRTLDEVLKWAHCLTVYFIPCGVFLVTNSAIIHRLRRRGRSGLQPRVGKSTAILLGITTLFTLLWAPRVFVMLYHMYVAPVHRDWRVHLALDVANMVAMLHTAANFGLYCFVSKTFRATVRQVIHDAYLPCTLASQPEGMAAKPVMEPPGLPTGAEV
In short: (§2)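 HEK293 cells stably expressing human GPR142 (DMEM, 10% FBS, 800 ug/mL G418, 37 °C, 5% CO2), seeded 5000 cells/well and left 18 h to attach. Compounds added at 30 uM to 1 nM, 1 h incubation in HBSS (+Ca, +Mg), 0.1% BSA, 50 mM LiCl, 20 mM HEPES pH 7.2. IP-1 HTRF read-out: IP1-d2 then cryptate, 1 h at 25 °C, 665/620 nm ratio converted via IP-1 standard curve; EC50 by 4-parameter logistic fit.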

[5] = target: T2, Probable G-protein coupled receptor 142 (Homo sapiens) (UniProt Q7Z601); assay: Agonist activity at human GPR142 receptor expressed in HEK293 cells assessed as accumulation of inositol phosphate at 30 uM to 1 nM incubated for 1 hr followed by IP1-d2 addition by HTRF assay relative to control; format: functional, cell-based; in short: as §2
T2 sequence (whole entry): T1 sequence (Q7Z601 whole entry)

[6] = Drug metabolism in human microsomes assessed as drug turnover at 20 uM measured after 30 mins by LCMS analysis; format: ADME, Microsome; conditions: read-out: Drug metabolism; in short: as §1
[7] = Clearance in dog at 1 mg/kg, iv or 5 mg/kg, po; format: ADME, organism-based, Canis lupus familiaris; conditions: in vivo
[8] = Oral bioavailability in dog at 5 mg/kg; format: ADME, organism-based, Canis lupus familiaris; conditions: in vivo
CYP2C9 = CYP2C9 (Homo sapiens, UniProt P11712); assay: Inhibition of CYP2C9 (unknown origin) at 10 uM relative to control; format: ADME
Chain of CYP2C9 (P11712 whole entry): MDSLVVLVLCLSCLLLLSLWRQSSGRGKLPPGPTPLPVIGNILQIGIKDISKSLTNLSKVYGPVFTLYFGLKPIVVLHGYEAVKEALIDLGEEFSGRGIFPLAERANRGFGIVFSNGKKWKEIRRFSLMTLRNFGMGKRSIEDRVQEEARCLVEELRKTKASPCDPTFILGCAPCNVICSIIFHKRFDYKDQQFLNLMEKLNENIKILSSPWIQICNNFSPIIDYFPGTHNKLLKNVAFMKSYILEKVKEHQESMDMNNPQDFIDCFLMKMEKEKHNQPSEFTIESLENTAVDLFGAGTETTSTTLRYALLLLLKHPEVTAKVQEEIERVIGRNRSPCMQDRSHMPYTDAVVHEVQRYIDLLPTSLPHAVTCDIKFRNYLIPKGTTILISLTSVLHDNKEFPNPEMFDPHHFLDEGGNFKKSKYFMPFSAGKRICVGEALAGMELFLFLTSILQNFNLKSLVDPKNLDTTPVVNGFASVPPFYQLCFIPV

[9] = Clearance in rat at 1 mg/kg, iv or 10 mg/kg, po; format: ADME, organism-based; conditions: in vivo
CYP2D6 = CYP2D6 (Homo sapiens, UniProt P10635); assay: Inhibition of CYP2D6 (unknown origin) at 10 uM relative to control; format: ADME
Chain of CYP2D6 (P10635 whole entry): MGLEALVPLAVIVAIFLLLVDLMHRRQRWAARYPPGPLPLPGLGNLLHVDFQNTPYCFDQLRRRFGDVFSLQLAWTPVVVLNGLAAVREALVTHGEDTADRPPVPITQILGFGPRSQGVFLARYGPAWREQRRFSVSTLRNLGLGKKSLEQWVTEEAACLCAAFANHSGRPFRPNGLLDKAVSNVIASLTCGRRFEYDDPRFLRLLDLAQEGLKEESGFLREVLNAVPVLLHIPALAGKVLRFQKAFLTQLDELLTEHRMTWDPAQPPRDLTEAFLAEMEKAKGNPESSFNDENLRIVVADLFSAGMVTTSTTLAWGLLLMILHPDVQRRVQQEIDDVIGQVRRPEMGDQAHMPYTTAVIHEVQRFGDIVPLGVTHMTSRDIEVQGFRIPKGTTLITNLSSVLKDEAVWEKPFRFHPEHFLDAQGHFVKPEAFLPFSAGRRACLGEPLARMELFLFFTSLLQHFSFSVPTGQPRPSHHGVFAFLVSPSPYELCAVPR

CYP3A4 = CYP3A4 (Homo sapiens, UniProt P08684); assay: Inhibition of CYP3A4 (unknown origin) at 10 uM relative to control; format: ADME
Chain of CYP3A4 (P08684 whole entry): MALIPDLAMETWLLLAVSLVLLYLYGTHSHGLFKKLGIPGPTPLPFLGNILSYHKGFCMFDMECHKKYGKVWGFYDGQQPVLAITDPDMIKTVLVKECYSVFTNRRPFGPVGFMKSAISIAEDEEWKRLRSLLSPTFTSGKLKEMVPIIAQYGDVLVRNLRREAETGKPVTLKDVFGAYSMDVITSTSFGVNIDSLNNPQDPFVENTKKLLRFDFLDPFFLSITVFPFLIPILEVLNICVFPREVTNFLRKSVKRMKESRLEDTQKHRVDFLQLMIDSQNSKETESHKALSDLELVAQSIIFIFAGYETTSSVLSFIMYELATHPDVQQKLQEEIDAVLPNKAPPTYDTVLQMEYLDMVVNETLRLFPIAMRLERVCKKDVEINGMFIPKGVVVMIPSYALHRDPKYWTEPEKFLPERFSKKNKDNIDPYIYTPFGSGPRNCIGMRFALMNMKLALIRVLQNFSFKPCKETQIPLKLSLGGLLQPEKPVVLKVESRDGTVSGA

[10] = Volume of distribution at steady state in rat at 1 mg/kg, iv or 10 mg/kg, po; format: ADME, organism-based; conditions: in vivo, read-out: Vdss
[11] = Oral bioavailability in rat at 10 mg/kg; format: ADME, organism-based; conditions: in vivo
[12] = Volume of distribution at steady state in dog at 1 mg/kg, iv or 5 mg/kg, po; format: ADME, organism-based, Canis lupus familiaris; conditions: in vivo, read-out: Vdss

SMILES | metabolised at 0.5 h, 20 µM [1] [%] | metabolised at 0.5 h, 20 µM [2] [%] | metabolised at 0.5 h, 20 µM [3] [%] | EC50 [4] [nM] | Emax [5] [%] | metabolised at 0.5 h, 20 µM [6] [%] | clearance [7] [mL/min/kg] | bioavailability [8] [%] | inhibition at 10 µM (CYP2C9) [%] | clearance [9] [mL/min/kg] | inhibition at 10 µM (CYP2D6) [%] | inhibition at 10 µM (CYP3A4) [%] | Vd [10] [L/kg] | bioavailability [11] [%] | Vd [12] [L/kg]
Cc1ncn(CCN2CCOCC2)c1NC(=O)[C@H]1CCC[C@@H](N(C)C(=O)c2cccc(C(F)(F)F)c2)C1 | 19 | 63 | 67 | 51 | 97 | 38 |  |  |  |  |  |  |  |  | 
Cc1ncn(CC(F)(F)F)c1NC(=O)[C@H]1CCC[C@@H](N(C)C(=O)c2cccc(OC(F)(F)F)c2)C1 | 51 | 56 | 86 | 110 | 114 | 76 |  |  |  |  |  |  |  |  | 
Cc1ncn(CC2CN(C)C2)c1NC(=O)[C@H]1CCC[C@@H](N(C)C(=O)c2cccc(C(F)(F)F)c2)C1 | 24 | 29 | 38 | 147 | 103 | 20 |  |  |  |  |  |  |  |  | 
Cc1ncn(C)c1NC(=O)[C@H]1CCC[C@@H](N(C)C(=O)c2cccc(OC(F)(F)F)c2)C1 | 40 | 37 | 90 | 71 | 104 | 42 |  |  |  |  |  |  |  |  | 
CN(C(=O)c1cccc(Cl)c1)[C@@H]1CCO[C@H](c2nnc(-c3cnc4ccccn34)[nH]2)C1 | 46 | 23 | 66 | 35 | 102 | 29 |  |  |  |  |  |  |  |  | 
Cc1ncn(CC(F)F)c1NC(=O)[C@H]1CCC[C@@H](N(C)C(=O)c2cccc(Cl)c2)C1 | 19 | 79 | 54 | 104 | 99 | 51 |  |  |  |  |  |  |  |  | 
CN(C(=O)c1cccc(C(F)(F)F)c1)[C@@H]1CCO[C@H](c2nnc(-c3cnc4n3CCOC4)[nH]2)C1 | 17 | 28 | 27 | 102 | 108 | 12 |  |  |  |  |  |  |  |  | 
Cc1ncn(CC(F)(F)F)c1NC(=O)[C@H]1CCC[C@@H](N(C)C(=O)c2cccc(C(F)(F)F)c2)C1 | 38 | 59 | 67 | 81 | 114 | 62 |  |  |  |  |  |  |  |  | 
Cc1ncn(CC#N)c1NC(=O)[C@H]1CCC[C@@H](N(C)C(=O)c2cccc(C(F)(F)F)c2)C1 | 6 | 21 | 56 | 93 | 96 | 26 |  |  |  |  |  |  |  |  | 
Cc1ncn(CC(F)F)c1NC(=O)[C@H]1CCC[C@@H](N(C)C(=O)c2cccc(C(F)(F)F)c2)C1 | 38 | 59 | 64 | 63 | 105 | 58 |  |  |  |  |  |  |  |  | 
Cc1ncn(CC2CC2)c1NC(=O)[C@H]1CCC[C@@H](N(C)C(=O)c2cccc(C(F)(F)F)c2)C1 | 66 | 88 | 97 | 52 | 118 | 72 |  |  |  |  |  |  |  |  | 
Cc1ncn(C(C)C)c1NC(=O)[C@H]1CCC[C@@H](N(C)C(=O)c2cccc(C(F)(F)F)c2)C1 | 33 | 52 | 76 | 31 | 115 | 48 |  |  |  |  |  |  |  |  | 

The next lines start with the values.

metabolised at 0.5 h, 20 µM [1] [%] | metabolised at 0.5 h, 20 µM [2] [%] | metabolised at 0.5 h, 20 µM [3] [%] | EC50 [4] [nM] | Emax [5] [%] | metabolised at 0.5 h, 20 µM [6] [%] | clearance [7] [mL/min/kg] | bioavailability [8] [%] | inhibition at 10 µM (CYP2C9) [%] | clearance [9] [mL/min/kg] | inhibition at 10 µM (CYP2D6) [%] | inhibition at 10 µM (CYP3A4) [%] | Vd [10] [L/kg] | bioavailability [11] [%] | Vd [12] [L/kg] | SMILES
33 | 55 | 39 | 14 | 111 | 26 | 8.8 | 86 | 0 | 40.1 | 0 | 3.3 | 1 | 29 | 0.9 | Cc1ncn(C)c1-c1nnc([C@H]2CCC[C@@H](N(C)C(=O)c3cccc(Cl)c3)C2)[nH]1
9 | 36 | 36 | 76 | 101 | 13 |  |  |  |  |  |  |  |  |  | Cc1nc[nH]c1-c1nnc([C@H]2CCC[C@@H](N(C)C(=O)c3cccc(C(F)(F)F)c3)C2)[nH]1
52 | 80 | 70 | 32 | 102 | 84 |  |  |  |  |  |  |  |  |  | CN(C(=O)c1cccc(C(F)(F)F)c1)[C@@H]1CCC[C@H](c2nnc(-c3cnc4n3CCOC4)[nH]2)C1
16 | 15 | 17 |  |  | 7 |  |  |  |  |  |  |  |  |  | Cc1ncn(C)c1-c1nnc([C@@H]2C[C@H](N(C)C(=O)c3cccc(Cl)c3)CCO2)[nH]1
46 | 43 | 64 | 11 | 117 | 67 |  |  |  |  |  |  |  |  |  | Cc1ncn(C)c1-c1nnc([C@H]2CCC[C@@H](N(C)C(=O)c3cccc(C(F)(F)F)c3)C2)[nH]1
63 | 64 | 83 | 14 | 123 | 69 |  |  |  |  |  |  |  |  |  | Cc1ncn(CC2CC2)c1-c1nnc([C@@H]2C[C@H](N(C)C(=O)c3cccc(C(F)(F)F)c3)CCO2)[nH]1
48 | 13 | 46 | 16 | 121 | 82 |  |  |  |  |  |  |  |  |  | Cc1ncn(C2CCC2)c1-c1nnc([C@@H]2C[C@H](N(C)C(=O)c3cccc(C(F)(F)F)c3)CCO2)[nH]1
16 | 14 | 39 |  |  | 10 |  |  |  |  |  |  |  |  |  | Cc1ncn(C)c1-c1nnc([C@@H]2C[C@H](N(C)C(=O)c3cccc(OC(F)(F)F)c3)CCO2)[nH]1
22 | 41 | 53 | 46 | 98 | 69 |  |  |  |  |  |  |  |  |  | Cc1ncc(-c2nnc([C@H]3CCC[C@@H](N(C)C(=O)c4cccc(C(F)(F)F)c4)C3)[nH]2)n1C
83 | 67 | 82 | 41 | 109 | 90 |  |  |  |  |  |  |  |  |  | Cc1ncn(CC(F)F)c1-c1nnc([C@H]2CCC[C@@H](N(C)C(=O)c3cccc(C(F)(F)F)c3)C2)[nH]1
7 | 16 | 39 | 53 | 107 | 18 |  |  |  |  |  |  |  |  |  | CN(C(=O)c1cccc(C(F)(F)F)c1)[C@@H]1CCO[C@H](c2nnc(-c3cnc4n3CCC4)[nH]2)C1
